This is an account of results in PubChem BioAssay.

Active and inactive are the calls of the source.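 How the source made its calls, unless noted: active means inhibition above 20% together with a positive visual image hit; inconclusive means visual image hit but inhibition not above 20%; inactive means no visual image hit.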

Assay [1] is described as follows: inhibitors of TNFa-induced NFkB p65 translocation, primary screen, imaging, HUVEC, MLSMR starter and 10KST1 sets (AID 438).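 Further: compound added about 3h40 before a 20 min TNFalpha stimulation.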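 On inhibition: signal is the nuclear over cytoplasmic p65 intensity ratio per well.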 Conditions: HUVEC TNFa-induced p65 nuclear translocation; cell count: measured here: nuclei count (cytotoxicity indicator), at 2.08 µM; inhibition: at 2 µM, stronger effect = higher value, 0% TNFa-plus-vehicle, 100% no-TNFa wells.
Assay [2] can be described thus: reduction of polyQ htt aggregates in cells – imaging, exon1htt(103Q)mCFP cells, high-content imaging, primary screen (AID 483;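 active means visual image review flags a hit and inhibition of aggregation exceeds 20%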;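 further: compound exposure lasted 3 days before fixation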;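 on nuclei count: percent of the per-plate median nuclei count of sample wells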). Conditions: exon1htt(103Q)mCFP cell line, aggregate imaging, at 2 µM; inhibition of aggregation: stronger effect = higher value; nuclei count: measured here: cell count, toxicity.
The nature of assay [3]: endothelial E-selectin expression blockers – imaging, HUVEC, immunofluorescence, MLSMR starter and 10KST1 sets, primary screen (AID 487;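 active means visually confirmed hit in the image check and inhibition above 20%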;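 on inhibition: signal is fraction of cell area covered by stained E-selectin grains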;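 on nuclei count: 100% = median nuclei count of all wells on the same plate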). Conditions: HUVEC TNFalpha-induced E-selectin immunofluorescence imaging, at 2 µM; inhibition: stronger effect = higher value; nuclei count: measured here: cell number, toxicity.
The target of assay [4] is Voltage-gated potassium channel subunit beta-2 (Rattus norvegicus) (UniProt P62483). Nature of the assay: inhibitors of rat Kvbeta2 reductase activity – biochemical, NADPH fluorescence, primary screen (AID 622;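 active means fluorescence slope higher than the sample average by over 3 SD, cut at about -0.22 in these data, passing the limit was not always enough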;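 further: slope of raw intensity against log time taken from 70 to 1610 s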). Conditions: recombinant KvBeta, 4-cyanobenzaldehyde reduction, at 10 µM, stronger effect = higher value.
The target is the same in assay [5]. The experiment in a line: enhancers of rat Kvbeta2 NADPH turnover – biochemical, NADPH fluorescence, primary screen (AID 623;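 active means NADPH fluorescence slope more negative than the mean of all samples by about 3 SD, 99.7% confidence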;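 further: fluorescence intensity change per second fitted from 20 to 320 s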). The following applies: Recombinant KvBeta, NADPH fluorescence decrease slope, 10 min; at 10 µM; stronger effect = lower value.
Assay [6] deals with Muscarinic acetylcholine receptor M4 (Homo sapiens) (UniProt P08173). The experiment in a line: M4-linked GIRK flux change, two-sided – cell-based, HEK293 M4/GIRK, thallium flux, BTC-AM, M4 allosteric agonist project, primary screen (AID 625;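 active means fluorescence slope after compound addition differing from the mean of all tested samples at 99.7% confidence, mostly higher but some lower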;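 further: thallium influx through GIRK channels coupled to M4 in HEK293 cells with BTC-AM dye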). The following applies: at 10 µM, actives lie on both sides. In a few lines: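 Material: M4/GIRK1/GIRK2 stable HEK293 cell line. Medium: pH 7.3 thallium assay buffer. Dosing: single compound concentration, 10 µM final. Schedule: 1 h dye loading, 2 min kinetic read. Measured by: kinetic fluorescence with BTC-AM dye. Read-out: post-addition slope, 15–24 s, of baseline-normalized fluorescence. Benchmarks: carbachol and DMSO controls.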

A short description of assay [7]: blockers of RIG-like receptor reporter activation – cell-based, Sendai virus stimulus, luciferase, 10K MLSCN set, TLR/RLR signaling modifier project, primary screen (AID 602276;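 active means inhibition at or above 50% at 10 µM; inactive means inhibition below 50%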;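 further: firefly luciferase from ISG56 promoter only with Renilla not read in this screen; 0% = Sendai virus plus DMSO and 100% = medium plus DMSO without virus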). Conditions: HEK293 RL24 IRF3 luciferase reporter, at 10 µM, stronger effect = higher value. In general terms: A reporter such as luciferase makes a cellular process visible.
Assay [8] can be described thus: TLR3 IRF3 reporter activation blockers – cell-based, poly I:C stimulus, luciferase, 10K MLSCN set, primary screen (AID 602277;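 active means inhibition of the reporter signal at or above 50%; inactive means inhibition below 50%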). Conditions: HEK293-TLR3 RL24 IRF3 luciferase reporter, at 10 µM, stronger effect = higher value.

A word on the inhibition: it is the change of the read-out against control, counted positive when it falls.

Voltage-gated potassium channel subunit beta-2 (Rattus norvegicus), sequence (P62483 whole entry, looked up): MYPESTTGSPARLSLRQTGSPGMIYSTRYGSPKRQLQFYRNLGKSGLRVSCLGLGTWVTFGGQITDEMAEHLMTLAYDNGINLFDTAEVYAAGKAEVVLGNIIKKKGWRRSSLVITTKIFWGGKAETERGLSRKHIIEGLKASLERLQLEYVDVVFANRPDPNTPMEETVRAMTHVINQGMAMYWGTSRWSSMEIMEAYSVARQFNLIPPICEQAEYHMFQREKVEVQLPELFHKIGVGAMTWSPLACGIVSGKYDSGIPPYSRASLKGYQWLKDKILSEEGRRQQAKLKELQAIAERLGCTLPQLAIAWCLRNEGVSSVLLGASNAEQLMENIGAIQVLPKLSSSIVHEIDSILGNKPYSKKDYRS
Muscarinic acetylcholine receptor M4 (Homo sapiens), sequence (P08173 whole entry, looked up): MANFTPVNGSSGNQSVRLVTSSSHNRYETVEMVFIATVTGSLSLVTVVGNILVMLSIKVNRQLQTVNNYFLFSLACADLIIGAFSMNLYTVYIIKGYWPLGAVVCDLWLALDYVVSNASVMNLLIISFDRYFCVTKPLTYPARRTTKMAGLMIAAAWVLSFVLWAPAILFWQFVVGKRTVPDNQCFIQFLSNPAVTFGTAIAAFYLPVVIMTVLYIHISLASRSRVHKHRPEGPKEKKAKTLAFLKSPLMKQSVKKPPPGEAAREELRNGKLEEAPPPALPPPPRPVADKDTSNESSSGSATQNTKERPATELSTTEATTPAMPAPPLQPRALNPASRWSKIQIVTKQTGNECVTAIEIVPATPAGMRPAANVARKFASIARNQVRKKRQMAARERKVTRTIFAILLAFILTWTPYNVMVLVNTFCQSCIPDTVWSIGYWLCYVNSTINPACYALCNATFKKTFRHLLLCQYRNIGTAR

Consider `CC(C)CN1C(=O)c2ccc(C(=O)Nc3nccs3)cc2C1=O`, for which, in assay [1], the cell count turned out to be 513. The inhibition in assay [1] is 8.1% (inactive); in assay [3], -335% (inactive); in assay [7], 13.3% (inactive); in assay [8], 5.57% (inactive). Also, the inhibition of aggregation in assay [2] was -20.1% (inactive). In addition, the results for the nuclei count in assay [2] and in assay [3] were 120% and 137%, respectively. Moreover, the fluorescence slope is -0.586 (inactive) in assay [4] and 0.00611 (inactive) in assay [6]. The NADPH fluorescence slope in assay [5] was -2.9e-06 (inactive).

As for `CCOc1ccc(-c2noc(-c3ccncc3)n2)cc1OCC`, in assay [1], the cell count stood at 807. Further, the inhibition in assay [1] was 1.7% (inactive); in assay [3] it was -21.2% (inactive); in assay [7], 4.12% (inactive); in assay [8], -4.62% (inactive). Further, in assay [2], the inhibition of aggregation was 33.6% (inactive). Also, the figures for the nuclei count in assay [2] and in assay [3] were 106% and 117%, respectively. Further, the fluorescence slope is -0.533 (inactive) in assay [4] and 0.023 (active) in assay [6]. In addition, in assay [5], the NADPH fluorescence slope is 4e-05 (inactive).

In the case of `CCC(=O)Nc1cccc(Br)c1`, in assay [1], the cell count was found to be 323. The inhibition was 2.9% (inactive) in assay [1], -38.1% (inactive) in assay [3], -18.4% (inactive) in assay [7] and -1.97% (inactive) in assay [8]. The inhibition of aggregation in assay [2] was 17.6% (inactive). Besides, the nuclei count in assay [2] is 99.7%; in assay [3], 123%. Also, the fluorescence slope in assay [4] was -0.541 (inactive); in assay [6] it was 0.0051 (inactive). The NADPH fluorescence slope in assay [5] was -6e-05 (inactive).

For `CC(=O)N1CCc2cc(S(=O)(=O)CCC(=O)N3CCN(c4ccccn4)CC3)ccc21`, the cell count in assay [1] came out at 592. The inhibition in assay [1] is -2.7% (inactive); in assay [3], -65.1% (inactive); in assay [7], -15.2% (inactive); in assay [8], -27.2% (inactive). Besides, the inhibition of aggregation in assay [2] was 2.8% (inactive). Moreover, the nuclei count is 107% in assay [2] and 94.5% in assay [3]. In addition, the fluorescence slope is -0.456 (inactive) in assay [4] and 0.0102 (inactive) in assay [6]. The NADPH fluorescence slope in assay [5] was 5.1e-05 (inactive).

For the molecule `Cc1cc(Nc2ccccc2)n(CCC#N)n1`, the cell count in assay [1] came out at 350. For the same molecule, the inhibition in assay [1] was 1.6% (inactive); in assay [3], -89.1% (inactive); in assay [7] it was 15.7% (inactive); in assay [8], 14.3% (inactive). Further, in assay [2], the inhibition of aggregation was -7.9% (inactive). Also, the nuclei count in assay [2] was determined as 96.4%; in assay [3] it was 129%. Also, the fluorescence slope in assay [4] was -0.415 (inactive); in assay [6] it was 0.00613 (inactive). The NADPH fluorescence slope in assay [5] was -8.1e-05 (inactive).

Turning to `CC1(C)CC(=O)C=C(Nc2ccc(F)cc2)C1`, the cell count in assay [1] worked out at 454. In addition, the inhibition is 10.9% (inactive) in assay [1], -20% (inactive) in assay [3], -2.98% (inactive) in assay [7] and 13.6% (inactive) in assay [8]. The inhibition of aggregation in assay [2] was 3.9% (inactive). Besides, the results for the nuclei count in assay [2] and in assay [3] were 99.5% and 109%, respectively. For the same molecule, the figures for the fluorescence slope in assay [4] and in assay [6] were -0.607 (inactive) and 0.00469 (inactive), respectively. For the same molecule, the NADPH fluorescence slope in assay [5] is 3.1e-05 (inactive).

In the case of `CCCCC(CC)Cn1c2nc3ccccc3nc2c2c(=N)oc(C)nc21` (centres undefined), in assay [1], the cell count was 624. The inhibition in assay [1] is 15.7% (inactive); in assay [3] it was -5.3% (inactive); in assay [7] it was 16.1% (inactive); in assay [8] it was 15.4% (inactive). Further, in assay [2], the inhibition of aggregation is 23.1% (inactive). The nuclei count amounted to 64.9% in assay [2] and 97.3% in assay [3]. In addition, the fluorescence slope is -0.196 (inactive) in assay [4] and 0.00498 (inactive) in assay [6]. The NADPH fluorescence slope in assay [5] was 4.4e-06 (inactive).

As for `CC1(C)NC(=O)N(CCCOc2ccc(Br)cc2Cl)C1=O`, in assay [1], the cell count is 278. The inhibition in assay [1] was -10% (inactive); in assay [3] it was -4.9% (inactive); in assay [7] it was -28.8% (inactive); in assay [8], -113% (inactive). Also, in assay [2], the inhibition of aggregation was -8.8% (inactive). Moreover, the nuclei count is 110% in assay [2] and 119% in assay [3]. Moreover, the fluorescence slope in assay [4] was -0.458 (inactive); in assay [6] it was 0.00559 (inactive). The NADPH fluorescence slope in assay [5] was -2.9e-06 (inactive).

On to `COc1ccc(CCNC(=O)COc2ccc(S(=O)(=O)N3CCOCC3)cc2)cc1`, for which, in assay [1], the cell count worked out at 588. The inhibition was -17.6% (inactive) in assay [1], 11.7% (inactive) in assay [3], 12.7% (inactive) in assay [7] and 23% (inactive) in assay [8]. Further, the inhibition of aggregation in assay [2] is 10.7% (inactive). Also, the nuclei count amounted to 88.7% in assay [2] and 116% in assay [3]. Moreover, the fluorescence slope is -0.32 (inactive) in assay [4] and 0.00641 (inactive) in assay [6]. For the same molecule, the NADPH fluorescence slope in assay [5] is -4.1e-05 (inactive).

Consider `O=C(NCc1cccnc1)c1cn(CCc2ccccc2)nn1`, for which the cell count in assay [1] stood at 569. Also, the inhibition in assay [1] is -0.4% (inactive); in assay [3] it was -48.9% (inactive); in assay [7] it was 10.9% (inactive); in assay [8], 16.6% (inactive). Besides, the inhibition of aggregation in assay [2] is -18.3% (inactive). The nuclei count in assay [2] was found to be 98.8%; in assay [3] it was 110%. Also, the fluorescence slope in assay [4] is -0.31 (inactive); in assay [6] it was 0.0065 (inactive). In addition, the NADPH fluorescence slope in assay [5] is -2.1e-05 (inactive).

As for `O=S(=O)(NCCc1ccncc1)c1cc(Br)ccc1F`, the cell count in assay [1] was 231. For the same molecule, the inhibition in assay [1] was 1.9% (inactive); in assay [3], -46.9% (inactive); in assay [7], 24.5% (inactive); in assay [8], 16.5% (inactive). Also, the inhibition of aggregation in assay [2] was -9.7% (inactive). Also, the nuclei count in assay [2] was found to be 106%; in assay [3], 110%. Further, the fluorescence slope in assay [4] was -0.626 (inactive); in assay [6] it was 0.00792 (inactive). Besides, in assay [5], the NADPH fluorescence slope was -1.6e-05 (inactive).

For `O=C(Nc1ccc(Cl)cc1)N1CCSCC1`, the cell count in assay [1] amounted to 358. For the same molecule, the inhibition in assay [1] was 6.3% (inactive); in assay [3], 37.4% (inactive); in assay [7], -2.29% (inactive); in assay [8] it was -14.3% (inactive). The inhibition of aggregation in assay [2] is -8.3% (inactive). Besides, the nuclei count was found to be 104% in assay [2] and 84.1% in assay [3]. Also, the figures for the fluorescence slope in assay [4] and in assay [6] were -0.494 (inactive) and 0.00504 (inactive), respectively. In addition, the NADPH fluorescence slope in assay [5] is -3e-05 (inactive).

For the molecule `CCN(CC)C(=O)c1sc(NC(=O)c2ccco2)c(C#N)c1C`, in assay [1], the cell count is 752. Also, the inhibition in assay [1] is -1.3% (inactive); in assay [3], 1.3% (inactive); in assay [7] it was 11.4% (inactive); in assay [8], 13.3% (inactive). For the same molecule, the inhibition of aggregation in assay [2] was -26% (inactive). The nuclei count in assay [2] is 118%; in assay [3] it was 117%. In addition, the figures for the fluorescence slope in assay [4] and in assay [6] were -0.586 (inactive) and 0.00573 (inactive), respectively. In addition, the NADPH fluorescence slope in assay [5] was 1.3e-05 (inactive).

For the molecule `O=C(Nc1ccc(S(=O)(=O)NCCc2ccccc2)cc1)c1ccc(Br)o1`, the cell count in assay [1] was found to be 546. The inhibition was -1.3% (inactive) in assay [1], -10.4% (inactive) in assay [3], -1.94% (inactive) in assay [7] and -11.8% (inactive) in assay [8]. Moreover, the inhibition of aggregation in assay [2] was -22.6% (inactive). The nuclei count in assay [2] amounted to 62.9%; in assay [3], 88.5%. Moreover, the results for the fluorescence slope in assay [4] and in assay [6] were -0.499 (inactive) and 0.00439 (inactive), respectively. In assay [5], the NADPH fluorescence slope was -5.2e-06 (inactive).
